This sample holds only a part of the variants without activity.
B1: tRNA (parent)
chain: GUUCCGUUGGCGUAAUGGUAACGCGUCUCCCUCCUAAGGAGAAGACUGCGGGUUCGAGUCCCGUACGGAACG

Variants of: B1
Assay: yeast fitness relative to wild type (ratio to wild type); higher = fitter; tRNA-Arg(CCU), competitive growth, 37 C, YPD
How it was run: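 Amplicons of the tRNA-Arg(CCU) gene were sequenced, 100-nucleotide paired-end, from the start population and from each end population of a pooled yeast competition. The competition, in six parallel replicates, lasted 24 hours in YPD at 37°C. Fitness relative to wild type was calculated from changes in genotype frequencies. Genotypes had to have ≥ 100 starting reads, and estimates < 0.5 were set to 0.5.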

Point of comparison: U8G C11U U16C A42U, yeast fitness 0.749. Against it:
- U8C G23A A65C — lower, 0.571
- U8G A20G C60G C61A — lower, ≤ 0.5
- U8C U28G C46G C49U A69C — lower, ≤ 0.5
- U8C G23A G44C A45U C49A — lower, ≤ 0.5
- G9A C11U A36C G48C — lower, ≤ 0.5
- G9A A14C A42G C49G U54C G63C A70U — lower, ≤ 0.5
- U8C U13G C22U — lower, 0.529
- U8C G23C — lower, 0.642
- G9A C29U U47A A57G — lower, ≤ 0.5
- U8G C27U C30A A43C — lower, ≤ 0.5
- G9A C11U C29A U53G — lower, ≤ 0.5
- U8C G44A U53C C55U A70U — lower, ≤ 0.5
- U8G A21C G56C — higher, 0.766
- G9A C29A A42C C55U — lower, ≤ 0.5
- U8C U26A — higher, 0.884
- U8G G25C G41C — lower, 0.644
- G9A C29U C46U C66U — lower, 0.637
- U8C U13C A36U G38A A65C — lower, ≤ 0.5
- G9A C24A C49A A57C — lower, ≤ 0.5
- U8G A37U G52A A57C C60A — lower, ≤ 0.5
- U8G U26A C31U — lower, 0.52
- U8G A15G C24U C29G A45C C60A — lower, 0.551
- G9A A14C C55U — lower, ≤ 0.5
- U8G A20U A36C A65G — lower, ≤ 0.5
- U8G G9U C30A C61A — lower, 0.539
- U8G G10C A20G U59C G67A — lower, ≤ 0.5
- G9A A21G C61U A65U — lower, ≤ 0.5
- G9A A21G U32G G39C G52C — lower, ≤ 0.5
- U8G C31G G41C G50C C60U A69C — lower, ≤ 0.5
- U8G C11G U32A — lower, 0.642
- G9A C27G C31G A36U A40G G48A G52A C60A — lower, 0.575
- U8G C22U U28C C62A — lower, ≤ 0.5
- G9A A40C G68A — lower, ≤ 0.5
- U8C G23C C27G G50A C66G A69G — higher, 0.836
- G9A C11A C24U C34A A37U C62A C66A — lower, ≤ 0.5
- U8G A37U C66U — lower, ≤ 0.5
- U8G G10C A20G — lower, ≤ 0.5
- U8C G44A — higher, 1.01
- G9A A14C C22G A45C G51C U64C — lower, ≤ 0.5
- U8G A21G C27A U35A C62A A65C — lower, 0.568
- U8G A45U G50A A69C — lower, ≤ 0.5
- U8G C24U — lower, 0.626
- G9A A21C G25C — lower, 0.565
- G9A C24A C55A — lower, ≤ 0.5
- G9A C27A A42C C49G G51C C55G C66U — lower, ≤ 0.5
- U8C G18A — lower, 0.686
- U8G A20G U47G A57G — lower, 0.654
- U8G G12A G50C G52C C55U C62U A70C — lower, ≤ 0.5
- U8G G17A A70C — lower, ≤ 0.5
- U8C G38A G52A — lower, ≤ 0.5
- U8C U16A C27U C55G — lower, 0.691
- G9A C11A G38C C60G — lower, ≤ 0.5
- U8G C46G G52A — lower, ≤ 0.5
- U8C U16C A65G — lower, 0.707
- G9A A37G A57U C66U — lower, ≤ 0.5
- U8G A15C — lower, 0.598
- U8G C27A C61A G67A — lower, ≤ 0.5
- U8G G17A A20C C22G C29G C34G G68A — lower, 0.606
- G9A C27G — higher, 0.757
- G9A C22U C30A C49A C55A C62U C66U — lower, ≤ 0.5
- U8C G25A A36C A70G — lower, 0.624
- G9A C30A A42C — lower, 0.562
- U8C U26G A42C — lower, 0.703
- U8C U19A A40U — lower, 0.581
- U8G G17A G48C — lower, ≤ 0.5
- U8C U32C C46G G67C — lower, ≤ 0.5
- U8G G41C — lower, 0.657
- U8G G41A — lower, 0.642
- U8G C24G C55A A65U — lower, ≤ 0.5
- G9A A37G — higher, 0.795
- U8C G52A — higher, 0.765
- G9A A65C — higher, 0.93
- U8C G50A A69U — higher, 0.804
- G9A A21G C29G C31A C34G — lower, ≤ 0.5
- G9A C24U A40U A57C — lower, ≤ 0.5
- U8C G41C A69U — lower, 0.637
- G9A A21C C22A C66U — lower, ≤ 0.5
- U8C G23U A42G C60A — lower, ≤ 0.5
- G9A A42C G58A — higher, 0.917
- G9A C24G G41C U53C G58U — lower, ≤ 0.5
- U8C U16C C24U U28C U47A C55U — lower, ≤ 0.5
- U8C G18C A20U C49G — lower, ≤ 0.5
- U8C G18C A21C U47A G48C U54G A65C — lower, ≤ 0.5
- G9A C11G C24G U32A G50A C61U G63C — lower, ≤ 0.5
- G9A A36G G67C — lower, 0.664
- G9A A20G A21U — lower, 0.57
- G9A C11U A15C A20G G48A C60G — lower, 0.662
- G9A C22A U53A A57G — lower, 0.554
- U8G C33G U54A U59A G67A — lower, ≤ 0.5
- G9A A40C A69U — lower, 0.722
- G9A A45U U64C — lower, 0.57
- U8G U32C C66U — lower, ≤ 0.5
- U8C U19G A45C — lower, ≤ 0.5
- G9A A21C G25C U64A G67A — lower, ≤ 0.5
- G9A C27G C29A C49G — lower, ≤ 0.5
- U8C G23A C34A A42U C46A A57C — lower, ≤ 0.5
- G9A A20U — higher, 0.829
- G9A C11G U19C G67A — lower, ≤ 0.5
- G9A C24G C49U C55G G58A — lower, ≤ 0.5
- U8C G44A C55U — lower, ≤ 0.5
- G9A C30G — lower, 0.707
- G9A C30A — higher, 0.964
- U8G G12A U13G C22G C24G A36G A37C A57U G68C — lower, 0.589
- U8G G10C U13G C55G U59A — lower, ≤ 0.5
- G9A C24G C29G G39C C55A — lower, ≤ 0.5
- G9A A40U — higher, 1.06
- U8C G25C G38A G58A C60U C62U — lower, ≤ 0.5
- U8G U13A A43G U53A G68A — lower, ≤ 0.5
- U8C U13A C24U C29G C33A U47A C55U A65C A69G — lower, ≤ 0.5
- U8G C29G — lower, 0.55
- G9A A20G C62U — lower, 0.736
- G9A A57C — lower, 0.591
- U8G U35C A57C — lower, ≤ 0.5
- U8G C24A C30G A40G — lower, 0.559
- U8C G51A — higher, 0.817
- G9A C22G U35C A37U — lower, 0.535
- U8C U13A A65G — lower, 0.716
- U8G A70U — lower, 0.59
- U8G A21U G56A — lower, ≤ 0.5
- G9A C29A A37G G58A — lower, 0.571
- G9A A21U G44A C55G — lower, 0.584
- G9A C11A G38C A40C — lower, ≤ 0.5
- G9A A21U C34G G39A C55U C61G — lower, ≤ 0.5
- U8G C22U C62A — lower, 0.559
- G9A C11U A36C A57G A65U — lower, ≤ 0.5
- G9A A43U G56C — lower, 0.536
- G9A A21G A40G A43C U54A — lower, ≤ 0.5
- U8G G58U A65G G67A — lower, 0.547
- G9A C11G C24G A42U — lower, ≤ 0.5
- G9A A20G A40C A42U A43C G48A — lower, ≤ 0.5
- G9A C27G C31U C49G G58C — lower, ≤ 0.5
- G9A C27U A36G — lower, 0.59
- G9A C11U A36C G68C — lower, ≤ 0.5
- G9A C11A G58C — lower, ≤ 0.5
- U8G A37C G68A — lower, ≤ 0.5
- U8G C46A C55A — lower, ≤ 0.5
- G9A A40U A65U — lower, 0.718
- G9A C24G U35C C49U C61G — lower, ≤ 0.5
- U8G A37C G52C G58C — lower, ≤ 0.5
- U8C G51C G58C — lower, ≤ 0.5
- U8C G50A — higher, 0.773
- U8G C24A C30G A40G U47G C55U C66U A70C — lower, ≤ 0.5
- U8C U19A A40C G44C G48C U53G — lower, ≤ 0.5
- U8G U26A A43C — lower, 0.55
- U8C G67C — higher, 0.953
- U8C G67A — higher, 0.85
- U8G G9C U54G — lower, ≤ 0.5
- U8G U26A A43C C49U C55G C60A — lower, ≤ 0.5
- G9A C11U C31U U59A — lower, ≤ 0.5
- G9A A45C — higher, 0.971
- U8G G10C A20G C55U — lower, ≤ 0.5
- U8C U47C A69C — lower, 0.714
- U8C U28G C30G A40C A42U — lower, 0.54
- U8G C24G G41A — lower, 0.553
- U8G A43C C61U — lower, ≤ 0.5
- U8G C34G C55A C66U — lower, ≤ 0.5
- U8C G18C G50A C60U — lower, 0.546
- G9A A14U G48C — lower, ≤ 0.5
- G9A C11U G48A — lower, 0.715
- G9A A14G G23A G41C G51C — lower, ≤ 0.5
- G9A A37C A45U — lower, ≤ 0.5
- G9A A40U C62G — lower, 0.593
- U8C U19A A57C U64A — lower, ≤ 0.5
- G9A A70G — higher, 1.06
- U8G A21G C29U U32C — lower, ≤ 0.5
- U8C G38C U64A C66U — lower, ≤ 0.5

Source: the RNAGym collection of RNA variant scans (doi:10.1126/science.aae0568)
